Screens (PubChem)
5HT1E antag: antagonists of human 5-HT1E serotonin receptor. inhibition, % at 6 µM. AID 571. CHO 5-HT1E Ga15 NFAT-bla reporter, FRET, antagonist. 65,000 tested, 0.99% active;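 active means inhibition above a set limit, the mean inhibition across every tested compound plus 3 SD, cut at about 29% in these data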;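 further: signal is the 460 over 535 nm emission ratio of beta-lactamase substrate; 0% = agonist plus DMSO wells and 100% = wells without agonist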
5HT1E ag: activates the human 5-HT1E serotonin receptor | activation, % at 6 µM | CHO 5-HT1E Ga15 NFAT-bla reporter, FRET; 0% DMSO wells, 100% control agonist wells | 65,000 tested, 0.69% active;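 active means activation above a set limit, the screen-wide mean activation plus 3 SD, cut at about 8.5% in these data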;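 further: 100% = positive control agonist at 1 µM giving full maximal response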
HTR1A agonist: activates the human 5-HT1a serotonin receptor | CHO 5-HT1a Ga15 NFAT-bla reporter, FRET ratio; 0% basal, 100% maximal reference agonist | activation, % at 10 µM | 65,000 tested, 0.56% active | AID 567;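 active means activation above the screen-wide mean activation plus 3 SD, cut at about 19% in these data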;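 further: 0% = DMSO wells and 100% = 5-CT at EC100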
Target sequence (P08908 whole entry, looked up): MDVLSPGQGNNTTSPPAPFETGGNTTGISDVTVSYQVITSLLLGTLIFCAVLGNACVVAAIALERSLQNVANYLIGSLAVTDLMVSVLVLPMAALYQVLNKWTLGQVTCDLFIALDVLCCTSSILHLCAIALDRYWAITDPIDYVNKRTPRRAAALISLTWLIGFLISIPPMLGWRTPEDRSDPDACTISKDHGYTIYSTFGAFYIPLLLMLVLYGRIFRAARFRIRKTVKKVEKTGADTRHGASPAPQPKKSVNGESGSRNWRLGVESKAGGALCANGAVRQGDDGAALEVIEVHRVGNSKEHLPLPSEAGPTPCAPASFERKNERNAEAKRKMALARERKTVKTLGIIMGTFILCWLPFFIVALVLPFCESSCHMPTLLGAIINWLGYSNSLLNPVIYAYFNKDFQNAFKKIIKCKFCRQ
HEK293 NFkB inh: inhibitors of the PMA/ionomycin-induced NF-kB reporter in HEK293 cells; HEK-293 NF-kB luciferase reporter, luminescence; inhibition, % at 3 µM; 62,000 tested, 0.21% active; AID 465;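 active means inhibition above the mean of all tested compounds plus 3 SD, cut at about 40% in these data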;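 further: 0% = stimulated DMSO wells and 100% = 10 µM reference inhibitor 5653914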
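System: NF-kB luciferase reporter HEK-293 cells | Replication: Single test | Control set: DMSO vs reference inhibitor | Evaluation: % inhibition | Schedule: 1 h pretreatment, 16 h stimulation, 37 °C | Probe or stimulus: PMA with ionomycin | Compound dosing: One dose, 3 µM | Detection: Luciferase luminescence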
5HT1a antag: 5-HT1a (human) receptor antagonism | P08908 | 62,000 tested, 0.68% active | inhibition, % at 10 µM | CHO 5-HT1a Ga15 NFAT-bla reporter, antagonist mode | AID 612;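 active means inhibition above the mean of all tested compounds plus 3 SD, cut at about 43% in these data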;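 further: receptor stimulated by 5-CT agonist at 100 nM near EC80; beta-lactamase reporter measured by ratiometric fluorescence of a cleavable substrate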
Jurkat tox 60K: cytotoxicity toward Jurkat cells; Jurkat E6.1 viability, ATP luminescence, 48 h; inhibition, % at 4 µM; 56,000 tested, 1.2% active; AID 463;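 active means inhibition above the mean inhibition of all tested compounds plus 3 SD, cut at about 28% in these data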
Numbers without * were called inactive; x = no result given. Sampled rows, rich in hits. Any-hit rate of the full collection: about 3.3%.

SMILES	5HT1E antag	5HT1E ag	HTR1A agonist	HEK293 NFkB inh	5HT1a antag	Jurkat tox 60K
CCCCOc1ccc(-c2nnn(CC(=O)NCc3ccco3)n2)cc1	29.4*	-0.4	-2.7	-15.4	34.9	18.1
c1ccc(CNc2ncnc3nc[nH]c23)nc1	5.5	-0.2	-2.9	15.9	-1.8	-2.7
Cc1ccc(-c2nc3nc4ccccc4nc3n2Cc2ccco2)cc1	28.0	-0.3	-2.6	-44.9	50.0*	3.3
CCNc1ccc(C(=O)OCC)cc1NC(=O)c1cccc(N(C)C)c1	44.5*	-0.2	-4.3	41.6*	27.8	x
Cn1c(=O)n(C)c2cc(NC(=O)CSc3nnc(-c4ccccc4O)n3-c3ccccc3)ccc21	-8.0	0.3	2.2	10.2	-10.2	-1.6
CCN(CC)c1ccc(-c2nn3c(-c4ccccc4OC)nnc3s2)cc1	67.5*	1.2	1.1	58.5*	69.8*	99.3*
CCOc1ccccc1CN(Cc1ccco1)S(=O)(=O)c1ccc(-n2cnnn2)c(OC)c1	16.9	-0.2	-2.9	22.4	53.5*	67.3*
Cc1cc(C)nc(SCc2nnc(SCC(=O)N3CCCc4ccccc43)o2)n1	4.0	-1.8	-1.0	11.7	12.9	-4.1
O=C(O)C1CC=CCC1C(=O)Nc1ccc(S(=O)(=O)N2CCCc3ccccc32)cc1 (stereo not drawn)	-5.9	-1.5	-4.2	-55.2	-4.2	35.1*
Cc1nnc(SCc2ccccc2F)n1NCc1cccs1	5.7	0.5	-0.7	7.5	-12.8	0.3
Cc1nc2sc(C(c3ccccc3)N3CCN(C)CC3)c(O)n2n1 (stereo not drawn)	0.4	1.0	-5.5	6.9	-0.1	-1.2
COc1ccc(C(=O)OCCNC(=O)c2c(Cl)nc3ccccn23)cc1	34.7*	0.7	4.6	23.9	3.5	2.2
O=C(NCc1ccco1)c1cnn2c(C(F)(F)F)cc(-c3cccs3)nc12	3.4	0.1	3.0	-16.3	28.4	-0.6
CCCc1cc(=O)oc2c(C)c3occ(C)c3cc12	39.4*	0.0	-1.1	4.5	40.3	5.0
OCCN1CCN(CCCN2c3ccccc3Sc3ccc(C(F)(F)F)cc32)CC1	-18.3	-0.6	-0.5	x	x	x
Cc1onc(-c2ccccc2Cl)c1C(=O)N1CCN(c2cccc(Cl)c2)CC1	29.5*	0.9	1.1	28.9	30.1	60.6*
COc1ccc(-c2nnc(NC(=O)c3ccc(S(=O)(=O)N4COCC4(C)C)cc3)o2)cc1	0.6	0.5	0.8	23.7	23.7	101.3*
O=C(Nc1ccccc1NC(=O)c1c(F)c(F)c(F)c(F)c1F)c1c(F)c(F)c(F)c(F)c1F	29.9*	1.1	2.4	14.4	27.3	-2.8
c1ccc(-c2nnc3n2N=C(c2ccc4c(c2)OCO4)CS3)nc1	2.1	-0.8	-1.0	x	x	x
Clc1ccccc1C1=Nn2c(nnc2-c2ccncc2)SC1	20.5	0.1	-3.5	17.2	33.5	-3.8
Cc1nc2ccc(S(=O)(=O)Nc3ccccc3C)cc2s1	6.4	-0.9	-3.7	12.5	8.8	30.4*
CCCCN(CC)S(=O)(=O)c1ccc(C(=O)Nc2nnc(-c3ccccc3Cl)o2)cc1	12.8	0.7	-1.2	19.7	15.2	2.1
Cc1cc(-n2c(C)cc(C(=O)CSc3ncnc4ccccc34)c2C)no1	-1.5	1.1	2.5	40.5*	15.7	x
Cc1ccc(C(=O)CC2(O)C(=O)N(Cc3ccccc3Cl)c3ccccc32)o1 (stereo not drawn)	7.6	15.7*	0.3	9.5	-2.5	7.5
c1ccc(C2=Nn3c(nnc3-c3cc(-c4ccccc4)n[nH]3)SC2)cc1	20.1	1.9	-2.2	-4.1	-13.9	7.3
SMILES	5HT1E antag	5HT1E ag	HTR1A agonist	HEK293 NFkB inh	5HT1a antag	Jurkat tox 60K
COc1cc(S(=O)(=O)N2CCN(c3ccccc3)CC2)ccc1Cl	0.4	-0.7	3.8	8.2	-5.6	-0.8
COc1cc(CN2CCN(c3ccccc3F)CC2)cc(OC)c1O	2.4	14.1*	0.9	11.7	4.0	-3.7
COc1ccc(C2=Nn3c(nnc3-c3ccc(OC)cc3)SC2)cc1	78.6*	-0.2	-0.6	24.6	42.7*	93.2*
COc1ccccc1NC(=O)N1CCN(c2cccc(C(F)(F)F)c2)CC1	-4.4	13.3*	3.2	10.0	-10.0	-3.1
CCOC(=O)/C(C#N)=C(\N)C(C)C(=O)Nc1ccccn1 (stereo not drawn)	-16.3	0.9	-2.3	18.2	8.5	-0.4
CCc1nn(C(C)C(=O)N2CCN(Cc3ccccc3)CC2)c(=O)c2cc3occc3n12 (stereo not drawn)	-9.5	16.1*	-0.2	32.4	-4.9	4.4
CCCN(CCC)S(=O)(=O)c1ccc(C(=O)Nc2nnc(-c3cc(OC)cc(OC)c3)o2)cc1	-7.7	0.4	-0.7	7.6	2.9	6.2
C=CCn1cnc2c(c1=O)c1nc3ccccc3nc1n2-c1ccc(Cl)cc1	-0.9	0.1	0.8	x	x	x
Clc1ccc(OCCN2CCN(c3ncnc4sccc34)CC2)cc1	7.7	0.5	0.2	62.4*	17.1	44.1*
Cc1cnc(C(=O)Nc2ccccc2-n2cccc2)cn1	7.6	-0.8	-0.2	24.3	-15.0	4.6
N#CCCCSc1nnnn1-c1cccc(Cl)c1	5.1	-0.7	-0.4	5.6	-2.2	-7.9
O=S(NCc1ccco1)C12CC3CC(CC(C3)C1)C2 (stereo not drawn)	-7.9	0.1	1.9	18.8	-2.0	x
O=C(O)c1ccc(COc2ccccc2Cl)cc1	4.8	-0.2	-1.7	1.0	-1.9	-3.0
CCN(CCCNC(=O)CCNC(=O)Cn1cnc2ccccc2c1=O)c1ccccc1	-1.5	0.1	-2.8	12.7	-4.9	-3.1
COc1cccc2cc(C(=O)N3CCc4ccccc43)c(=O)oc12	-7.6	-0.6	-4.4	-4.9	-12.2	1.4
O=C(C1CCC(=O)N1C1CCCCC1)N1CCN(c2ccc(F)cc2)CC1 (stereo not drawn)	-2.9	0.2	-3.2	13.7	-6.4	-0.3
COc1cc(NC(=O)c2ccc3c(c2)OCO3)ccc1NC(=O)C(C)C	10.5	-0.1	-1.9	20.9	-3.1	98.4*
CC(=O)c1sc(NC(=O)C2(F)C(F)(F)C(F)(F)C(F)(F)C(F)(F)C2(F)F)nc1C	25.4	0.6	1.2	90.4*	65.0*	89.5*
CC(=O)Nc1ccccc1N(C)S(=O)(=O)c1ccc(C)cc1	6.0	0.0	-0.4	18.2	7.3	44.9*
CCOC(=O)C1=C(C)NC2=C(C(=O)CCC2)C1c1cccs1 (stereo not drawn)	-3.2	0.6	-0.9	4.6	-8.8	-3.0
CCOC(=O)C1CCN(Cc2ccccc2C(F)(F)F)CC1	-2.6	0.3	-2.2	27.6	-11.6	8.5
Cc1ccc(-c2nc(CS(=O)CC(=O)NCCC(C)C)c(C)o2)cc1 (stereo not drawn)	-10.4	0.3	0.8	11.2	-2.5	2.5
CCCSc1nnc(NC(=O)c2sc3nc(-c4cccs4)ccc3c2N)s1	7.9	-0.3	-3.8	16.6	2.5	-3.7
Cc1ccc(S(=O)(=O)N2CC3(C)CN(S(=O)(=O)c4ccc(C)cc4)CC(C)(C2)C3O)cc1 (stereo not drawn)	0.1	9.9*	3.2	16.7	-14.1	-4.3
COc1ccc(NC(=O)c2cnc(C)cn2)c2ncccc12	-2.8	0.6	-2.0	2.0	3.0	62.2*
